According to ChEMBL document CHEMBL3124793, “Discovery of spirofused piperazine and diazepane amides as selective histamine-3 antagonists with in vivo efficacy in a mouse model of cognition” (J Med Chem, 2014):
Calls of active or inactive are those of the source.

Columns and labels:
Histamine H3 receptor [1] = target: T1, Histamine H3 receptor (Homo sapiens, UniProt Q9Y5N1); test: Antagonist activity at human histamine H3 receptor long form expressed in CHOK1 cells assessed as inhibition of R-alpha-methylhistamine-induced [35S]GTPgammaS binding after 3 hrs by scintillation proximity assay; type: functional, cell-based, CHO-K1
T1 sequence (Q9Y5N1 whole entry): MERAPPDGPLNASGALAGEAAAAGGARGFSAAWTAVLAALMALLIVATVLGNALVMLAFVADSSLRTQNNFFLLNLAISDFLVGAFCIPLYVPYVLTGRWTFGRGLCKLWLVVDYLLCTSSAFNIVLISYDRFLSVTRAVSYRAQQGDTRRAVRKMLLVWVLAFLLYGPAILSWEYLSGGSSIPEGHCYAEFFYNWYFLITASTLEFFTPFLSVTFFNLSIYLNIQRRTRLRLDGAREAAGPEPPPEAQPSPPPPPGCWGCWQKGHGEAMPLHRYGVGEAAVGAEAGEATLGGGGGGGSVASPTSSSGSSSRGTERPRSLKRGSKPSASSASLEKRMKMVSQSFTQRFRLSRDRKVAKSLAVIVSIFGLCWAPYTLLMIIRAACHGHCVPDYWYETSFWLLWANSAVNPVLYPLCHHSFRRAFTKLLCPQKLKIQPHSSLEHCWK
Summary of the method: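 Membranes from CHO-K1 cells stably expressing human H3R long form (445 aa) incubated 3 h with test compound, 25 nM R-α-methylhistamine, 10 μM GDP, 0.2 nM [35S]GTPγS and WGA PVT SPA beads; bead-bound [35S]GTPγS counted by scintillation. Average of n > 2, standard error <20%.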

[2] = Intrinsic clearance in rat liver microsomes; type: ADME; conditions: read-out: CLH
Rattus norvegicus [3] = test: […] clearance in rat at 2.4 umol/kg, iv; type: ADME, organism-based; conditions: in vivo
Summary of the method: (§1)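 IV dosing in male fasted rats, doses in μmol/kg; mean Vss, half-life and clearance derived; number of rats per compound reported.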

[4] = Half life in rat at 2.4 umol/kg, iv; type: ADME, organism-based; conditions: in vivo; summary of the method: as §1
[5] = target: Adenosine receptor A2a (Homo sapiens) (UniProt P29274); test: Activity at adenosine A2a receptor (unknown origin) at 10 uM relative to control
Adenosine receptor A2a (Homo sapiens), sequence (P29274 whole entry): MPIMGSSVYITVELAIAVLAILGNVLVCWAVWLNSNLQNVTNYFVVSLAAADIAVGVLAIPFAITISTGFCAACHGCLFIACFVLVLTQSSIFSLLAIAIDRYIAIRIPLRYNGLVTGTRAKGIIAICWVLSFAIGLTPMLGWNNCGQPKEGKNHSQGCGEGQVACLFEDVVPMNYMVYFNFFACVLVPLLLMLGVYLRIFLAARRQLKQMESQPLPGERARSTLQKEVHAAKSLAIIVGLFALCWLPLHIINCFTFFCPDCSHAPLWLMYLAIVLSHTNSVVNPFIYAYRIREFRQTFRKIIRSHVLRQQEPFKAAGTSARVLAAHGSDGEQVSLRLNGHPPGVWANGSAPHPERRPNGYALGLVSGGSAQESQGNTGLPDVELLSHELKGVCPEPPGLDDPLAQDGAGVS
Summary of the method: (§2)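 Single-concentration binding at 10 μM against a panel of off-targets, run by an outside testing laboratory; activity judged against each assay's defined criteria.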

[6] = target: Phosphodiesterase 4 (Homo sapiens) (UniProt P27815+Q08499+Q07343+Q08493); test: Activity at PDE4 (unknown origin) at 10 uM relative to control; type: protein assay; summary of the method: as §2
[7] = Percentage unbound in human plasma; type: ADME, cell-free
Summary of the method: (§3)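 Plasma protein binding in human or rat plasma, expressed as percent free.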

[8] = target: Histamine H4 receptor (Homo sapiens) (UniProt Q9H3N8); test: Activity at histamine H4 receptor (unknown origin) at 10 uM relative to control; summary of the method: as §2
Histamine H4 receptor (Homo sapiens), sequence (Q9H3N8 whole entry): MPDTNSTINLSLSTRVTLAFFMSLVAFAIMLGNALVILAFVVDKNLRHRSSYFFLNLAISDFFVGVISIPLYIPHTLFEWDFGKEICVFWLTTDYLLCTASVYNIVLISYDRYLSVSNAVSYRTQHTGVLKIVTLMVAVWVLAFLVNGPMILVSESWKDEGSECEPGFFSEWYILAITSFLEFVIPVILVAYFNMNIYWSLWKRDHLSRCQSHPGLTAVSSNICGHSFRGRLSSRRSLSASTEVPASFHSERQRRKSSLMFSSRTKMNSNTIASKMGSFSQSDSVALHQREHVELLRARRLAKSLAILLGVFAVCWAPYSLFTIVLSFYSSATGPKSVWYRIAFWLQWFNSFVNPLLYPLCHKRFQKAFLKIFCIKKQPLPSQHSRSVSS

[9] = target: D(2) dopamine receptor (Homo sapiens) (UniProt P14416); test: Activity at dopamine D2 receptor (unknown origin) at 10 uM relative to control; summary of the method: as §2
D(2) dopamine receptor (Homo sapiens), sequence (P14416 whole entry): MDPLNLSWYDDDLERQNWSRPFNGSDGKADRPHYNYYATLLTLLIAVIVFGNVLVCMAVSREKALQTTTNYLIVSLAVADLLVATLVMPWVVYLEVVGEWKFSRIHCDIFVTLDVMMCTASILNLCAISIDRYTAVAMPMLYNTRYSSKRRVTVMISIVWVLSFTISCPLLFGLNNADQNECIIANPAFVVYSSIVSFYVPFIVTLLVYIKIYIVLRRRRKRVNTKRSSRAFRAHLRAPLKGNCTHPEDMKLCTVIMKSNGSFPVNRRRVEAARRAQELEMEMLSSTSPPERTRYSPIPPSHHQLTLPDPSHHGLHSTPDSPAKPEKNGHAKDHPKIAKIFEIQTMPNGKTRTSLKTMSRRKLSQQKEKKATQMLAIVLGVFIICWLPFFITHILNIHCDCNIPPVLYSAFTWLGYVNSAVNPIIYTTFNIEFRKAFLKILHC

[10] = Volume of distribution at steady state in rat at 2.4 umol/kg, iv; type: ADME, organism-based; conditions: in vivo, read-out: Vdss; summary of the method: as §1
[11] = Intrinsic clearance in human liver microsomes; type: ADME; conditions: read-out: CLH
Summary of the method: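 Human liver microsomal clearance, expressed as μL/min/mg.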

[12] = Apparent permeability from apical to basolateral side in MDCK cells; type: ADME, cell-based, Canis lupus familiaris; conditions: dog
Summary of the method: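 MDCK monolayers; A-to-B Papp in 1 × 10⁻⁶ cm/s; efflux taken as ratio of A-to-B Papp over B-to-A Papp.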

[13] = target: Histamine H1 receptor (Homo sapiens) (UniProt P35367); test: Activity at histamine H1 receptor (unknown origin) at 10 uM relative to control; summary of the method: as §2
Histamine H1 receptor (Homo sapiens), sequence (P35367 whole entry): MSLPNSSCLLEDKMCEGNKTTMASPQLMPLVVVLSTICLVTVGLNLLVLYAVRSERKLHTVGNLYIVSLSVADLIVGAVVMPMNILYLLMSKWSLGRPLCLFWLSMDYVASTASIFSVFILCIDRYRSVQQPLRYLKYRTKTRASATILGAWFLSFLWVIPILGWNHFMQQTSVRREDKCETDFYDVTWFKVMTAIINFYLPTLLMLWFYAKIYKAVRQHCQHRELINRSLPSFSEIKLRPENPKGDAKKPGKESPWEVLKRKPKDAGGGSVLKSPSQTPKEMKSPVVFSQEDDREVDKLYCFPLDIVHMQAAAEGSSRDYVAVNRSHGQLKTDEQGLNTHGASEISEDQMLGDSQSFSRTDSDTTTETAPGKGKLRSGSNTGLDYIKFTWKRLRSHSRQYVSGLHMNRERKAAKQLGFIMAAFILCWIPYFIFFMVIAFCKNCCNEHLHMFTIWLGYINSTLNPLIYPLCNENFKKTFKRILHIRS

[14] = target: Sodium-dependent noradrenaline transporter (Homo sapiens) (UniProt P23975); test: Activity at NET (unknown origin) at 10 uM relative to control; summary of the method: as §2
Sodium-dependent noradrenaline transporter (Homo sapiens), sequence (P23975 whole entry): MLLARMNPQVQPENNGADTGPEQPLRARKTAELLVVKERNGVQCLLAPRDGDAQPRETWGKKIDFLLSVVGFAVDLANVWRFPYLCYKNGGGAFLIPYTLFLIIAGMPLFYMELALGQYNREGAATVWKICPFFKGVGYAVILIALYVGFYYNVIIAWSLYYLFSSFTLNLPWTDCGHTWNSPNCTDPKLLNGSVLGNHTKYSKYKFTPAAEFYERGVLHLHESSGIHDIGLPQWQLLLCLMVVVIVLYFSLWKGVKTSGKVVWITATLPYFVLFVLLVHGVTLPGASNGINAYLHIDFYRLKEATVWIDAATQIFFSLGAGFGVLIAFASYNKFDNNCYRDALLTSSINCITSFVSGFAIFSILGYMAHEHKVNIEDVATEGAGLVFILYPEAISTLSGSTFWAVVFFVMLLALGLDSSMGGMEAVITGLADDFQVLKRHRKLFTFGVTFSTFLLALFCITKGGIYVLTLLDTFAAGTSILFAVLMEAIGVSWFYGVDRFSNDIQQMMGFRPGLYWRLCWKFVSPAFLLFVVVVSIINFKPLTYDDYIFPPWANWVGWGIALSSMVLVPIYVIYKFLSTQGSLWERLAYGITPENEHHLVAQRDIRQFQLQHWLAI

[15] = Equilibrium solubility of the compound at pH 7.4; type: physicochemical; conditions: buffer
Homo sapiens [16] = organism: Homo sapiens; test: Activity at nicotinic acetylcholine receptor (unknown origin) at 10 uM relative to control; summary of the method: as §2
[17] = target: T2, Muscarinic acetylcholine receptor M2 (Homo sapiens) (UniProt P08172); test: Activity at muscarinic M2 receptor (unknown origin) at 10 uM relative to control; summary of the method: as §2
T2 sequence (whole entry): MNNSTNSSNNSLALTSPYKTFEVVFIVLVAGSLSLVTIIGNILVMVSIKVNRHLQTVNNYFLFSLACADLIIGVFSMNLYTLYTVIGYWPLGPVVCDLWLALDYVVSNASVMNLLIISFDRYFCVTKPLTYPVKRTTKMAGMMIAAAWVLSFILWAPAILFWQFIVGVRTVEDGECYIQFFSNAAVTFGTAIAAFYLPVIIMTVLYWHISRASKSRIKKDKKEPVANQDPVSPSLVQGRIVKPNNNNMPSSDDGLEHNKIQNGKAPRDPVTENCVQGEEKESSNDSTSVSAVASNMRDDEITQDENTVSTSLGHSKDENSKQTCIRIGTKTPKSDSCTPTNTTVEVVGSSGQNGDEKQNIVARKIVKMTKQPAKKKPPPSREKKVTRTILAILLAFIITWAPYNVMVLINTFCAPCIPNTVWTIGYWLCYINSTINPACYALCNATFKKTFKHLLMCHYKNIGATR

Homo sapiens [18] = organism: Homo sapiens; test: Activity at GABA receptor (unknown origin) at 10 uM relative to control; summary of the method: as §2
[19] = target: T3, 5-hydroxytryptamine receptor 1A (Homo sapiens) (UniProt P08908); test: Activity at 5-HT1A receptor (unknown origin) at 10 uM relative to control; summary of the method: as §2
T3 sequence (whole entry): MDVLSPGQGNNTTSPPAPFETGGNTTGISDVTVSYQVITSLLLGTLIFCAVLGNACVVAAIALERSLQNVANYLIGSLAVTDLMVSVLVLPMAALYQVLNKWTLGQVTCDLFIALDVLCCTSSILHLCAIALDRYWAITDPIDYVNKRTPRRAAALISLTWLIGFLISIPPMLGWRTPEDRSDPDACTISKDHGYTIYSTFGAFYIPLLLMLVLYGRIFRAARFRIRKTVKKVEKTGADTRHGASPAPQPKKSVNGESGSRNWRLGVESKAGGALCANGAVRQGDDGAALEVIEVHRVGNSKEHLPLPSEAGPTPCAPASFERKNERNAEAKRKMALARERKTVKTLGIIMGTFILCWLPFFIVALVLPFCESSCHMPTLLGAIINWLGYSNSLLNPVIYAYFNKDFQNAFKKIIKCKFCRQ

[20] = target: Histamine H2 receptor (Homo sapiens) (UniProt P25021); test: Activity at histamine H2 receptor (unknown origin) at 10 uM relative to control; summary of the method: as §2
Histamine H2 receptor (Homo sapiens), sequence (P25021 whole entry): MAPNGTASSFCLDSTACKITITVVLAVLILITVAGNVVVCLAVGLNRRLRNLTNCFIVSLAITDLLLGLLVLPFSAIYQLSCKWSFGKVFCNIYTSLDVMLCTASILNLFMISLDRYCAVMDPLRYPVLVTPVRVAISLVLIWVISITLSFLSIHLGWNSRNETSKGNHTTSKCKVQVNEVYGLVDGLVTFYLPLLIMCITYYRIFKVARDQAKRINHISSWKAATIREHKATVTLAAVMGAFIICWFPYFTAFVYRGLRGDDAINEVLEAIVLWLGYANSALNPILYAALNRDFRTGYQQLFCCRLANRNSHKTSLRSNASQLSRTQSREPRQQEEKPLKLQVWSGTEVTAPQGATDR

[21] = Cmax in Sprague-Dawley rat 3 umol/kg, po; type: ADME, organism-based; design: dose 3 umol/kg, route oral; conditions: in vivo
Histamine H3 receptor [22] = target: T1, Histamine H3 receptor; test: Displacement of [3H]-N-alpha-methylhistamine from human histamine H3 receptor expressed in CHOK1 cells after 1.5 hrs by scintillation proximity assay; type: cell-based, CHO-K1
Summary of the method: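 Human H3R-CHO-K1 membranes incubated 1.5 h with test compound and [3H]-N-α-methylhistamine in SPA format; nonspecific binding defined with 10 μM imetit; bead-bound radioligand counted. Average of n > 2, standard error <50%.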

[23] = Plasma clearance in Sprague-Dawley rat; type: ADME, organism-based; conditions: read-out: AUC
[24] = Oral bioavailability in Sprague-Dawley rat 3 umol/kg; type: ADME, organism-based; conditions: in vivo
[25] = Drug uptake in Sprague-Dawley rat CSF at 3 umol/kg, iv after 1 hr; type: ADME, organism-based, Cerebrospinal fluid; conditions: read-out: Drug uptake
Summary of the method: (§4)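 3 μmol/kg IV; plasma, brain and CSF sampled at 1 h, n = 4; brain not corrected for ~2–3% vascular contamination; nonspecific binding during CSF sampling not evaluated; mean with standard deviation.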

[26] = Octanol-water partition coefficient, log D of the compound by shake flask HPLC analysis; type: physicochemical
Summary of the method: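 logD between octanol and water by shake-flask with HPLC analysis.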

Salmonella typhimurium = test: Genotoxicity in Salmonella typhimurium by Ames test; type: toxicity, organism-based; conditions: salmonella enterica subsp. enterica serovar typhimurium
Mus musculus = test: Cognitive enhancing effect in CF-1 mouse at 1 to 10 mg/kg, sc administered 60 mins prior to acquisition phase by novel object exploration test; type: functional, organism-based
Summary of the method: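 Male CF-1 mice given 1, 3 or 10 mg/kg s.c. 60 min before acquisition with two identical objects; one object then swapped for a novel one; mice re-tested 15 min later. Novel/familiar interaction ratio (50% = no preference) from manual scoring; mean ± SD; ANOVA with Newman–Keuls post hoc.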

[27] = Drug recovery in Sprague-Dawley rat urine at 3 umol/kg, iv after 24 hrs; type: ADME, organism-based; conditions: read-out: Drug recovery
[28] = Plasma concentration in Sprague-Dawley rat at 3 umol/kg, iv after 1 hr; type: ADME, organism-based; summary of the method: as §4
[29] = Induction of phospholipidosis in mouse I-13.35 cells by EthD-2 staining-based assay; type: cell-based
Rattus norvegicus [30] = test: […] clearance in rat at 3 umol/kg, iv; type: ADME, organism-based; conditions: in vivo; summary of the method: as §1
[31] = Half life in rat at 3 umol/kg, iv; type: ADME, organism-based; conditions: in vivo; summary of the method: as §1
Brain = test: Drug uptake in Sprague-Dawley rat brain at 3 umol/kg, iv after 1 hr; type: ADME, organism-based; conditions: in vivo; summary of the method: as §4
Rattus norvegicus [32] = organism: Rattus norvegicus; test: Inhibition of rat sigma-2 receptor at 10 uM relative to control
Summary of the method: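 Radioligand binding screen within a 144-receptor secondary pharmacology panel, run at a single 10 μM test concentration. The response is expressed as percent activity. Activity was judged against each assay's own defined criteria.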

[33] = Percentage unbound in rat plasma; type: ADME, cell-free; summary of the method: as §3
[34] = Volume of distribution at steady state in rat at 3 umol/kg, iv; type: ADME, organism-based; conditions: in vivo, read-out: Vdss
Summary of the method: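 Male fasted rats given a single IV dose. Volume of distribution taken as the mean from plasma sampling after the IV dose. Animals per compound: 1 to 7.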

[35] = Apparent half life in Sprague-Dawley rat; type: ADME, organism-based; conditions: in vivo, read-out: t1/2(app) (converted)
[36] = Tmax in Sprague-Dawley rat 3 umol/kg, po; type: ADME, organism-based; conditions: in vivo

SMILES | IC50 (Histamine H3 receptor [1]) [nM] | microsomal CLint [2] [µL/min/mg] | Activity [5] [%] | Activity [6] [%] | Activity [8] [%] | Activity [9] [%] | microsomal CLint [11] [µL/min/mg] | Papp A→B [12] [×10⁻⁶ cm/s] | Activity [13] [%] | Activity [14] [%] | solubility thermodynamic [15] [µM] | Activity (Homo sapiens [16]) [%] | Activity [17] [%] | Activity (Homo sapiens [18]) [%] | Activity [19] [%] | further results
O=C(C1CC2(CCN(C3CCOCC3)CC2)C1)N1CCN(C2CCC2)CC1 | 1.9 | < 4 | > 10 | > 10 | > 10 | > 10 | < 4 | 5.1 | > 10 | > 10 | > 500 | > 10 | > 10 | > 10 | > 10 | CL (Rattus norvegicus [3]): 81.2 mL/min/kg; half-life [4]: 14.2 h; fraction unbound [7]: 0.51; Vd [10]: 74 L/kg
CC(C)N1CCN(C(=O)[C@H]2CC23CCN(C2CCOCC2)CC3)CC1 | 8.3 | 7 | > 10 | > 10 | > 10 | > 10 | < 4 | 13 | > 10 | > 10 | > 500 | > 10 | > 10 | > 10 | > 10 | Activity [20]: > 10%; Cmax [21]: 71 nM; Ki (Histamine H3 receptor [22]): 0.8 nM; clearance [23]: 53 mL/min/kg; bioavailability [24]: 99%; concentration at 1 h [25]: 34 nM; logD [26]: -0.26; Activity (Salmonella typhimurium): Non-toxic; Activity (Mus musculus): Active; dose excreted at 24 h [27]: 14%; concentration at 1 h [28]: 180 nM; EC50 [29]: > 300000 nM; CL (Rattus norvegicus [30]): 16.4 mL/min/kg; half-life [31]: 25.3 h; Drug uptake (Brain): 540 nmol/kg; inhibition (Rattus norvegicus [32]): 62%; fraction unbound [33]: 0.87; Vd [34]: 34.6 L/kg; half-life [35]: 15 h; Tmax [36]: 6 h
